target: Peptidyl-prolyl cis-trans isomerase FKBP1A (Homo sapiens) (UniProt P62942); test: Apparent binding affinity to FKBP12 PPI domain (unknown origin) in PBS at pH 7 by fluorescence spectrophotometric analysis relative to FK506
Method in brief: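 FKBP12, final 1 µM, diluted from a PBS stock (pH 7.4, 0.15 M NaCl) into phosphate buffer at 15 °C. Ligand 1–200 nM, final DMSO <0.3% v/v. Intrinsic Trp fluorescence quenching: excitation 280 nm, emission 325 nm, ligand-only spectra subtracted. Apparent Kd fitted from intensity versus ligand concentration, expressed as ratio to FK506 under identical conditions. At least 2 replicates, 3–4 at low concentrations.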

Chain of Peptidyl-prolyl cis-trans isomerase FKBP1A (Homo sapiens) (P62942 whole entry, the tested form may be a part): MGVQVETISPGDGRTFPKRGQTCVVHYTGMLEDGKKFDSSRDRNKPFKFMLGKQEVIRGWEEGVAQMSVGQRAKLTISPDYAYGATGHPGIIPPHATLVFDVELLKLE

Kd(app)	SMILES
0.5	O=C(C(=O)N1CCCC[C@H]1C(=O)NCCCc1ccccc1)c1ccccc1

target: Peptidyl-prolyl cis-trans isomerase FKBP1A (Homo sapiens) (UniProt P62942); test: Binding affinity to FKBP12 PPI domain (unknown origin) in water bulk solution by fluorescence spectrophotometric analysis relative to FK506

SMILES	Ratio
CCC[C@H](CCc1ccccc1)OC(=O)[C@@H]1CCCCN1C(=O)C(=O)c1ccccc1	1.6
CCCC(CCc1ccccc1)NC(=O)[C@@H]1CCCCN1C(=O)C(=O)c1ccccc1 (mixture of isomers)	5
CCC[C@@H](CCc1ccccc1)OC(=O)[C@@H]1CCCCN1C(=O)C(=O)c1ccccc1	1.1
CO[C@H]1C[C@@H]2CC[C@@H](C)[C@@](O)(O2)C(=O)C(=O)N2CCCC[C@H]2C(=O)O[C@H]([C@H](C)C[C@@H]2CC[C@@H](O)[C@H](OC)C2)CC(=O)[C@H](C)/C=C(\C)[C@@H](O)[C@@H](OC)C(=O)[C@H](C)C[C@H](C)/C=C/C=C/C=C/1C	0.5
CCC(C)(C)C(=O)C(=O)N1CCCC[C@H]1C(=O)O[C@H](CCc1ccccc1)c1ccccc1	25

Further lines, results first:

Ratio	SMILES
1	C=CC[C@@H]1/C=C(\C)C[C@H](C)C[C@H](OC)[C@H]2O[C@@](O)(C(=O)C(=O)N3CCCC[C@H]3C(=O)O[C@H](/C(C)=C/[C@@H]3CC[C@@H](O)[C@H](OC)C3)[C@H](C)[C@@H](O)CC1=O)[C@H](C)C[C@@H]2OC
1.2	COc1cc(OC)c(C(=O)C(=O)N2CCCC[C@H]2C(=O)OC(CCCc2ccccc2)CCCc2ccncc2)c(OC)c1 (some centres undefined)
750	CCC(C)(C)C(=O)C(=O)N1CCCC[C@H]1C(=O)O[C@@H](CCc1ccccc1)c1ccccc1

— ChEMBL document CHEMBL2311306, “The precise chemical-physical nature of the pharmacore in FK506 binding protein inhibition: ElteX, a New class of nanomolar FKBP12 ligands” (J Med Chem, 2013)
